The source made the active and inactive calls. The calls are words filed in the database; no cut-off is given here.
Legend:
[1] = biological target: T1, Acyl-CoA desaturase 1 (Mus musculus, UniProt P13516); assay: Inhibition of SCD1 in ICR mouse liver microsome using [9,10 3H]- stearoyl-Coenzyme A substrate assessed as decreased production of tritiated water after 20 min by scintillation counting analysis
T1 sequence (P13516 whole entry): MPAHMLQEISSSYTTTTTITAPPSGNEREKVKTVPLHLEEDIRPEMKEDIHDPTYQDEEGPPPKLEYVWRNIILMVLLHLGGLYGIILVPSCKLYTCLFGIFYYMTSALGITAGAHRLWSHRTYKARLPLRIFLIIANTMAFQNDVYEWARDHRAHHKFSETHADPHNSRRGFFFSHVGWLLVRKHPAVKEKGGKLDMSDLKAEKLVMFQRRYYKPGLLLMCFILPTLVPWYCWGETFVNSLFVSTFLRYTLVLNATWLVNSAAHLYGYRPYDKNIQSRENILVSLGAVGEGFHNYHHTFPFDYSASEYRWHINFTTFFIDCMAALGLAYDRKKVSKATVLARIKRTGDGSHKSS

[2] = Apparent permeability from basolateral to apical side in human Caco2 cells; format: ADME, cell-based; conditions: Caco-2
How it was run: (§1)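 Caco-2 monolayers; apparent permeability a-to-b and b-to-a reported in 10⁻⁶ cm/s.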

[3] = biological target: Acyl-CoA (8-3)-desaturase (Rattus norvegicus) (UniProt Q920R3); assay: Inhibition of delta5 desaturase in Sprague-Dawley rat liver microsome at 10 uM; format: microsomes
Chain of Acyl-CoA (8-3)-desaturase (Rattus norvegicus) (Q920R3 whole entry, looked up): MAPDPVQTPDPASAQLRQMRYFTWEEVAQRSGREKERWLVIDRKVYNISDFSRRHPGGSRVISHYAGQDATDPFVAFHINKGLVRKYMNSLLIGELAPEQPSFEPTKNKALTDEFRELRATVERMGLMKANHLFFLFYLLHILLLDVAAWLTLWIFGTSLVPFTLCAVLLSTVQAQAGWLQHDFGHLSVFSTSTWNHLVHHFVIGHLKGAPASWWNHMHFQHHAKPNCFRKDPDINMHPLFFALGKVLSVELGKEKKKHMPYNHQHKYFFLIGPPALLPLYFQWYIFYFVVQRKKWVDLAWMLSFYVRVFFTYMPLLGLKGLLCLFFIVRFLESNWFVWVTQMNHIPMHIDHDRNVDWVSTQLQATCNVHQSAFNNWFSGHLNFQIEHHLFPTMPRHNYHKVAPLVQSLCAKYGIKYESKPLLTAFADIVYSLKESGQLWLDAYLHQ

[4] = biological target: Acyl-CoA 6-desaturase (Rattus norvegicus) (UniProt Q9Z122); assay: Inhibition of delta6 desaturase in Sprague-Dawley rat liver microsome using cis,cis-9,12-octadecadienoic acid substrate at 10 uM
Chain of Acyl-CoA 6-desaturase (Rattus norvegicus) (Q9Z122 whole entry, looked up): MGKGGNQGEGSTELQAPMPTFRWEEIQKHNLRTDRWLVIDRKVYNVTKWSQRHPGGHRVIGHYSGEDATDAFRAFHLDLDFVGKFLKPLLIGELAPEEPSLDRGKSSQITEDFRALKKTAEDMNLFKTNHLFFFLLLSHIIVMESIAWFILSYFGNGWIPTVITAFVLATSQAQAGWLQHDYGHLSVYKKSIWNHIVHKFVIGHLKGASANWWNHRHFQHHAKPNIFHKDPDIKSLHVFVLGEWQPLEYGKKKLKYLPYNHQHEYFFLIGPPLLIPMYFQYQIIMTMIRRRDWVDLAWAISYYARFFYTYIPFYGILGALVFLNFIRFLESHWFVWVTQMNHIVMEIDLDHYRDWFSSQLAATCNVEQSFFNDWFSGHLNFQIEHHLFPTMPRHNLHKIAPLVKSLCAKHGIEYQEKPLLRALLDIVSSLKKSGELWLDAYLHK

[5] = Apparent permeability from apical to basolateral side in human Caco2 cells; format: ADME, cell-based; conditions: Caco-2
How it was run: as §1

[6] = Metabolic stability in rat liver microsome after 30 mins by LC/MS/MS analysis; format: ADME; conditions: liver microsomes, read-out: Stability
How it was run: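 Compound incubated 30 min with rat liver microsomes; percent parent remaining by LC/MS/MS.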

[7] = biological target: T2, Stearoyl-CoA desaturase (Homo sapiens, UniProt O00767); assay: Inhibition of SCD1 in human HepG2 cells using [14C]-stearate substrate assessed as decreased production of [14C]-oleic acid after 24 hrs; format: cell-based
T2 sequence (O00767 whole entry): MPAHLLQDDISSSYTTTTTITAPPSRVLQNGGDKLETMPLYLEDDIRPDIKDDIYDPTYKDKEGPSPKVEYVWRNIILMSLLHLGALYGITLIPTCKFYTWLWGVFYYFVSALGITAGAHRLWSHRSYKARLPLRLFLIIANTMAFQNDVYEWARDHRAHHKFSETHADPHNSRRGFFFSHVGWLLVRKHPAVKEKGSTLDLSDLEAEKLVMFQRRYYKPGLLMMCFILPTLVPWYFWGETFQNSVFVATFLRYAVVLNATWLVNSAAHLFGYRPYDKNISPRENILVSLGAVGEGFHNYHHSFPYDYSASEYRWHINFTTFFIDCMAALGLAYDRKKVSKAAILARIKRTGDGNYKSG

[8] = tested on: Rattus norvegicus; assay: In vivo inhibition of SCD1 in Lewis rat liver microsome at 15 mg/kg, ip administered qd for 2 days; format: functional; conditions: 48 h, route intraperitoneal
How it was run: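 Lewis rats fed high-carbohydrate diet for one week, fasted 4 h, then dosed orally (0.1–1 mg/kg in 0.2% Tween 20/1% CMC; n = 4), killed 4 h later; ip arm 15 mg/kg once daily for two days. Liver microsomes prepared, SCD1 activity measured by tritiated water release from [9,10-3H]stearoyl-CoA. Mean ± SD of at least four rats.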

Row | Structure (SMILES) | IC50 [1] | Papp B→A [2] | inhibition [3] | inhibition [4] | Papp A→B [5] | remaining at 0.5 h [6] | IC50 [7] | inhibition in vivo at 15 mg/kg [8]
1 | CC(C)CCNC(=O)c1ccc(N2CCN(C(=O)c3ccccc3C(F)(F)F)CC2)cn1 | 220 nM |  |  |  |  |  |  | 
2 | O=C(NCc1ncco1)c1ccc(N2CCN(C(=O)c3ccccc3C(F)(F)F)CC2)nn1 | 500 nM |  |  |  |  |  |  | 
3 | O=C(NCCc1ccccc1)c1ccc(N2CCN(C(=O)c3ccccc3C(F)(F)F)CC2)nn1 |  | 15 ×10⁻⁶ cm/s | inactive | inactive | 16 ×10⁻⁶ cm/s | 56% |  | 
4 | O=C(NCCCc1ccccc1)c1ccc(N2CCN(C(=O)c3ccccc3C(F)(F)F)CC2)nn1 | 69 nM |  | inactive | inactive |  |  |  | 
5 | O=C(NCc1ccccc1)c1ccc(N2CCN(C(=O)c3ccccc3C(F)(F)F)CC2)nn1 | 6 nM | 34 ×10⁻⁶ cm/s | inactive | inactive | 34 ×10⁻⁶ cm/s | 97% |  | 
6 | CC(C)CCNC(=O)c1cnc(N2CCN(C(=O)c3ccccc3C(F)(F)F)CC2)nc1 | > 10000 nM |  |  |  |  |  |  | 
7 | CC1CCCCC1C(=O)N1CCN(c2ccc(C(=O)NCCC3CC3)nn2)CC1 (configuration not stated) | 680 nM |  |  |  |  |  |  | 
8 | CC(C)CCNC(=O)c1cnc(N2CCN(C(=O)c3ccccc3C(F)(F)F)CC2)cn1 | > 10000 nM |  |  |  |  |  |  | 
9 | CC(CNC(=O)c1ccc(N2CCN(C(=O)c3ccccc3C(F)(F)F)CC2)nn1)c1ccccc1 (configuration not stated) | 150 nM |  | inactive | inactive |  |  |  | 
10 | N#Cc1ccccc1C(=O)N1CCN(c2ccc(C(=O)NCCC3CC3)nn2)CC1 | > 1000 nM |  |  |  |  |  |  | 
11 | CN(C)c1ccccc1C(=O)N1CCN(c2ccc(C(=O)NCCC3CC3)nn2)CC1 | 920 nM |  |  |  |  |  |  | 
12 | O=C(NCCC1CC1)c1ccc(N2CCN(C(=O)/C=C\C(F)(F)F)CC2)nn1 | > 10000 nM |  |  |  |  |  |  | 
13 | O=C(NCCC1CC1)c1ccc(N2CCN(C(=O)c3ccccc3F)CC2)nn1 | > 1000 nM |  |  |  |  |  |  | 
14 | O=C(Nc1ccccn1)c1ccc(N2CCN(C(=O)c3ccccc3C(F)(F)F)CC2)nn1 | 1400 nM |  |  |  |  |  |  | 
15 | Cc1ccc(C)c(C(=O)N2CCN(c3ccc(C(=O)NCCC4CC4)nn3)CC2)c1 | 942 nM |  |  |  |  |  |  | 
16 | CCCCCCNC(=O)c1ccc(N2CCN(C(=O)c3ccccc3C(F)(F)F)CC2)nn1 | 21 nM | 18 ×10⁻⁶ cm/s | inactive | inactive | 20 ×10⁻⁶ cm/s | 14% |  | 
17 | O=C(NCCC1CC1)c1ccc(N2CCN(C(=O)c3cccc(F)c3C(F)(F)F)CC2)nn1 | 58 nM | 26 ×10⁻⁶ cm/s | inactive | inactive | 20 ×10⁻⁶ cm/s | 72% |  | 
18 | CC(C(=O)N1CCN(c2ccc(C(=O)NCCC3CC3)nn2)CC1)(C(F)(F)F)C(F)(F)F | 113 nM |  | inactive | inactive |  |  | 119 nM | 
19 | O=C(NCCC1CC1)c1ccc(N2CCN(C(=O)c3cc(Cl)ccc3Cl)CC2)nn1 | 34 nM |  | inactive | inactive |  |  | 101 nM | 
20 | O=C(Nc1ccccc1)c1ccc(N2CCN(C(=O)c3ccccc3C(F)(F)F)CC2)nn1 | 83 nM | 10 ×10⁻⁶ cm/s | inactive | inactive | 13 ×10⁻⁶ cm/s | 9% |  | 
21 | CN(C)c1ccc(Cl)c(C(=O)N2CCN(c3ccc(C(=O)NCCC4CC4)nn3)CC2)c1 | > 10000 nM |  |  |  |  |  |  | 
22 | O=C(NCCC1CC1)c1ccc(N2CCN(C(=O)c3ccoc3C(F)(F)F)CC2)nn1 |  |  | inactive | inactive |  |  | 290 nM | 
23 | O=C(NCc1ccccn1)c1ccc(N2CCN(C(=O)c3ccccc3C(F)(F)F)CC2)nn1 | 352 nM |  |  |  |  |  |  | 
24 | O=C(NCCC1CC1)c1ccc(N2CCN(C(=O)c3ccccc3C(=O)O)CC2)nn1 | > 10000 nM |  |  |  |  |  |  | 

Row | Structure (SMILES) | IC50 [1] | Papp B→A [2] | inhibition [3] | inhibition [4] | Papp A→B [5] | remaining at 0.5 h [6] | IC50 [7] | inhibition in vivo at 15 mg/kg [8]
25 | O=C(NCCCCC1CC1)c1ccc(N2CCN(C(=O)c3ccccc3C(F)(F)F)CC2)nn1 |  | 17 ×10⁻⁶ cm/s | inactive | inactive | 13 ×10⁻⁶ cm/s | 42% |  | 
26 | O=C(NCCCC1CC1)c1ccc(N2CCN(C(=O)c3ccccc3C(F)(F)F)CC2)nn1 | 34 nM | 30 ×10⁻⁶ cm/s | inactive | inactive | 32 ×10⁻⁶ cm/s | 63% |  | > 60%
27 | O=C(NCc1ccn[nH]1)c1ccc(N2CCN(C(=O)c3ccccc3C(F)(F)F)CC2)nn1 | > 1000 nM |  |  |  |  |  |  | 
28 | O=C(NCc1cocn1)c1ccc(N2CCN(C(=O)c3ccccc3C(F)(F)F)CC2)nn1 | 272 nM |  |  |  |  |  |  | 
29 | Cc1ccc(CNC(=O)c2ccc(N3CCN(C(=O)c4ccccc4C(F)(F)F)CC3)nn2)o1 | 15 nM | 23 ×10⁻⁶ cm/s | inactive | inactive | 25 ×10⁻⁶ cm/s | 37% |  | < 30%
30 | CC(C)CCNC(=O)c1ccc(N2CCN(C(=O)c3ccccc3C(F)(F)F)CC2)nc1 | 78 nM |  |  |  |  |  |  | 
31 | O=C(NCc1nccs1)c1ccc(N2CCN(C(=O)c3ccccc3C(F)(F)F)CC2)nn1 | 32 nM | 29 ×10⁻⁶ cm/s | inactive | inactive | 29 ×10⁻⁶ cm/s | 79% |  | 
32 | COc1ccc(Br)c(C(=O)N2CCN(c3ccc(C(=O)NCCCc4ccccc4)cn3)CC2)c1 | 5100 nM |  |  |  |  |  |  | 
33 | O=C(NCc1ccc(C(F)(F)F)o1)c1ccc(N2CCN(C(=O)c3ccccc3C(F)(F)F)CC2)nn1 | 31 nM | 18 ×10⁻⁶ cm/s | inactive | inactive | 18 ×10⁻⁶ cm/s | 78% |  | 
34 | CCCCCCNC(=O)c1ncc(N2CCN(C(=O)c3ccccc3C(F)(F)F)CC2)cn1 | 1200 nM |  |  |  |  |  |  | 
35 | O=C(NCCC1CC1)c1ccc(N2CCN(C(=O)c3cc(F)ccc3F)CC2)nn1 | 3110 nM |  |  |  |  |  |  | 
36 | CC(C)(O)CCNC(=O)c1ccc(N2CCN(C(=O)c3ccccc3C(F)(F)F)CC2)nn1 | 10000 nM |  |  |  |  |  |  | 
37 | CCCCCNC(=O)c1ccc(N2CCN(C(=O)c3ccccc3C(F)(F)F)CC2)nn1 | 25 nM | 22 ×10⁻⁶ cm/s | inactive | inactive | 22 ×10⁻⁶ cm/s | 49% |  | 
38 | O=C(NCCC1CC1)c1ccc(N2CCN(C(=O)c3ccc(F)cc3C(F)(F)F)CC2)nn1 | 21 nM | 22 ×10⁻⁶ cm/s | inactive | inactive | 22 ×10⁻⁶ cm/s | 69% |  | > 60%
39 | CCOCCNC(=O)c1ccc(N2CCN(C(=O)c3ccccc3C(F)(F)F)CC2)nn1 | 1250 nM |  |  |  |  |  |  | 
40 | O=C(NC[C@H](O)c1ccccc1)c1ccc(N2CCN(C(=O)c3ccccc3C(F)(F)F)CC2)nn1 |  | 28 ×10⁻⁶ cm/s | inactive | inactive | 22 ×10⁻⁶ cm/s | 92% |  | 
41 | O=C(NCCC1CC1)c1ccc(N2CCN(C(=O)c3cnc(Cl)nc3C(F)(F)F)CC2)nn1 | 321 nM |  | inactive | inactive |  |  | 5870 nM | 
42 | COc1ccc(F)cc1C(=O)N1CCN(c2ccc(C(=O)NCCC3CC3)nn2)CC1 | 710 nM |  |  |  |  |  |  | 
43 | O=C(NCCC1CC1)c1ccc(N2CCN(C(=O)c3cc(F)ccc3Cl)CC2)nn1 | 62 nM | 29 ×10⁻⁶ cm/s | inactive | inactive | 28 ×10⁻⁶ cm/s | 66% | 192 nM | 
44 | O=C(NC[C@@H](O)c1ccccc1)c1ccc(N2CCN(C(=O)c3ccccc3C(F)(F)F)CC2)nn1 |  | 29 ×10⁻⁶ cm/s | inactive | inactive | 23 ×10⁻⁶ cm/s | 82% |  | > 60%
45 | Cc1cnc(CNC(=O)c2ccc(N3CCN(C(=O)c4ccccc4C(F)(F)F)CC3)nn2)cn1 | 33 nM |  | inactive | inactive |  |  |  | 
46 | CCCCCCCNC(=O)c1ccc(N2CCN(C(=O)c3ccccc3C(F)(F)F)CC2)nn1 | 18 nM |  | inactive | inactive |  |  |  | 
47 | O=C(NCCC1CC1)c1ccc(N2CCN(C(=O)C3CC3C(F)(F)F)CC2)nn1 (configuration not stated) | > 1000 nM |  |  |  |  |  |  | 

Source: ChEMBL document CHEMBL2311383, “Discovery of piperazin-1-ylpyridazine-based potent and selective stearoyl-CoA desaturase-1 inhibitors for the treatment of obesity and metabolic syndrome” (J Med Chem, 2013)
